The target of one assay is D(2) dopamine receptor (Rattus norvegicus, UniProt P61169). The assay can be described thus: In vitro affinity for rat striatal Dopamine receptor D2 labeled with [3H]spiperone.
For assay [1], the target named is T1, Adrenergic receptor alpha-1 (Rattus norvegicus, UniProt P15823+P23944+P43140).
T1 sequence (P15823 whole entry): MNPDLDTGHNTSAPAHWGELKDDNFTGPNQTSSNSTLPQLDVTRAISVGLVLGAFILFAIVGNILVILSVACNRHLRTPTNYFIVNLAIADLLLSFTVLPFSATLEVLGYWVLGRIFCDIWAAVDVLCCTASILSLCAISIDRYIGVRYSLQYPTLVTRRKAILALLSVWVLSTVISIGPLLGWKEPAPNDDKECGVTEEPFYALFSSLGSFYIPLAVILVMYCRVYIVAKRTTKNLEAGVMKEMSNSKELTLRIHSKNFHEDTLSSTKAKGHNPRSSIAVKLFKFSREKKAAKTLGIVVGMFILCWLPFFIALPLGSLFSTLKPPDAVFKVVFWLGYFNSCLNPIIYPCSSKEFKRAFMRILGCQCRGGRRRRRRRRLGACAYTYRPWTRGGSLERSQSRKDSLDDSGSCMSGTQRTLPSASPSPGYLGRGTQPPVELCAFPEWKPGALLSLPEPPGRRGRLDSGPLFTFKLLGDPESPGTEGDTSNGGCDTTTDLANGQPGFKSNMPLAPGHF
T1 sequence (P23944 whole entry): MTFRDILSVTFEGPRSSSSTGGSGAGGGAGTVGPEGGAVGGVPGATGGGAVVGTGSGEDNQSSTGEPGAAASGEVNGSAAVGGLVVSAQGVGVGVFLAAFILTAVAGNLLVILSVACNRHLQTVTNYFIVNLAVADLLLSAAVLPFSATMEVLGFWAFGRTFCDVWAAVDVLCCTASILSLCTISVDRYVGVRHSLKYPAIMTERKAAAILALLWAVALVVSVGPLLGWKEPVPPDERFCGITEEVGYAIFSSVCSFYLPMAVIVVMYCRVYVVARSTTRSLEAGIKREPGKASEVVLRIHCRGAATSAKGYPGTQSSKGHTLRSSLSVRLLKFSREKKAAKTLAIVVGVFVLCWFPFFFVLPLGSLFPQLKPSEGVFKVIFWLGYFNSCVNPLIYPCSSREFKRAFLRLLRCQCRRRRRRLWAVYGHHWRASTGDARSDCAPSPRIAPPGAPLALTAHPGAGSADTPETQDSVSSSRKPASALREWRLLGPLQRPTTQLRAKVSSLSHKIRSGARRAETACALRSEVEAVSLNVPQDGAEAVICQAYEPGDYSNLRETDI
T1 sequence (P43140 whole entry): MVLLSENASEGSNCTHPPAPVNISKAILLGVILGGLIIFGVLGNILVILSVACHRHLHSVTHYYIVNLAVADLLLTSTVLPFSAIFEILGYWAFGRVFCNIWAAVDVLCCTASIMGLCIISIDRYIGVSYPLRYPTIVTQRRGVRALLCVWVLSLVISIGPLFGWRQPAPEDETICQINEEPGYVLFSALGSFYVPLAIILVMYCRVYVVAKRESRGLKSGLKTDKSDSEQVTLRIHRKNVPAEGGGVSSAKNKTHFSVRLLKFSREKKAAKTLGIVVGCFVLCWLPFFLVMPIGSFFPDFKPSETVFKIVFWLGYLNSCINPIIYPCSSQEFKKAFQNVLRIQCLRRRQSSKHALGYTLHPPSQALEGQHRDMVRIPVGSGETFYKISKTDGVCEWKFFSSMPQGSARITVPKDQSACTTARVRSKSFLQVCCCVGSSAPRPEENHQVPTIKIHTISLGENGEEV

The nature of assay [2]: Binding affinity against glycine receptor was measured using radioligand ([3H]strychnine) binding assay.
Assay [3] is filed under the species Rattus norvegicus. The assay can be described thus: Compound was tested for inhibition of hexobarbatial potentiation in rat. Format: functional. The essentials: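 Hexobarbital sodium (40 mg/kg, ip) was given to nonfasted male rats 15, 30, 60 or 120 min after test drug, or 15 min after vehicle (distilled H2O or 0.5% methocel). Loss of righting reflex of 1-min duration was scored over about 10–15 min. Dose response at peak-effect time used 10 rats/dose; ED50 and fiducial limits by Berkson.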

For assay [4], the species on record is Mus musculus. The assay can be described thus: Compound was tested for inhibition of spontaneous motor activity in mouse. It is filed as functional.
The species named for assay [5] is Rattus norvegicus. Nature of the assay: Compound was tested for inhibition of ethanol potentiation in rat. It is filed as functional. The essentials: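 Nonfasted male rats received test drug or vehicle (distilled H2O or 0.5% methocel). EtOH (10 mL of 20% solution/kg, ip) followed at 15, 30, 60 or 120 min post-drug; the vehicle group got it at 15 min. Rats were watched about 10–15 min for loss of righting reflex lasting 1 min. Dose response at peak time used 10/dose; ED50 by Berkson.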

Assay [6] is filed under the species Mus musculus. The assay can be described thus: Compound was tested for inhibition of physostigmine lethality in mouse. Format: functional. The essentials:
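Groups of 10 nonfasted male mice dosed orally with test compound (initial 100 mg/kg) or vehicle (distilled H2O or 0.5% methocel). At 30 min, physostigmine given ip at 1.25 mg/kg, and lethality followed for up to 1 h. Active compounds retested at lower doses, 10 mice/dose, for dose response. ED50 by Berkson's method.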

The species entered for assay [7] is Rattus norvegicus. The assay can be described thus: Compound was tested for inhibition of spontaneous motor activity in rat. It is filed as functional.
Assay [8] in a line: Binding affinity against imipramine receptor was measured using radioligand ([3H]-imipramine) binding assay. Set-up: species or system Rattus norvegicus.
The species entered for assay [9] is Mus musculus. The assay can be described thus: Compound was tested for inhibition of norepinephrine lethality in mouse. Format: functional. In a few lines: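 Groups of 10 nonfasted male mice dosed orally with test compound (initial 100 mg/kg) or vehicle (distilled H2O or 0.5% methocel). Active compounds retested at lower doses, 10 mice/dose, for dose response. ED50 by Berkson's method.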

Molecules are shown by their SMILES.

D(2) dopamine receptor, sequence (P61169 whole entry): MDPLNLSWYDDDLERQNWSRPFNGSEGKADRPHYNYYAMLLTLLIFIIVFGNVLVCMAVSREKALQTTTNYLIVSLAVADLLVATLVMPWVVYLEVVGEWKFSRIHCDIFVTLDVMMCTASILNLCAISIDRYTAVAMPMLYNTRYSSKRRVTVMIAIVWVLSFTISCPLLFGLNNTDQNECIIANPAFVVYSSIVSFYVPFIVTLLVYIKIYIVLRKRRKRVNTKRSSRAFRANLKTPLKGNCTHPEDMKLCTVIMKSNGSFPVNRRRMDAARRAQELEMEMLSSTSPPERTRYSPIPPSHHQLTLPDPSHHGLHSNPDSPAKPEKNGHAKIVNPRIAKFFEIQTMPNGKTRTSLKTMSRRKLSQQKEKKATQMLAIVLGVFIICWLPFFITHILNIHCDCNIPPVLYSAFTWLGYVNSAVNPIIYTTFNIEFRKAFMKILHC

As for `Cl.O=C1CC2(CCCC2)CC(=O)N1CCCCN1CCN(c2nsc3ccccc23)CC1` [TIOSPIRONE HYDROCHLORIDE], the IC50 is 8 nM on D(2) dopamine receptor, 47 nM in assay [1], above 1000 nM in assay [2] and above 1000 nM in assay [8]. Further, the ED50 turned out to be 6.7 mg/kg in the assay listed under Rattus norvegicus [3]; 17.3 mg/kg in the assay listed under Mus musculus [4]; 9.3 mg/kg in the assay listed under Rattus norvegicus [5]; 294 mg/kg in the assay filed under Mus musculus [6]; 8.4 mg/kg in the assay filed under Rattus norvegicus [7]; 12.5 mg/kg in the assay filed under Mus musculus [9].
